The values below come from ChEMBL document CHEMBL1125096, “Synthesis and antitumor activity of 9-[(carbamoyloxy)alkyl]anthracyclines: a novel class of anthracycline derivatives” (1990).

The term T/C denotes the result in the treated group divided by that in the control group, in per cent.

Holding throughout (type): functional, Mus musculus
Assay [1] concerns L1210 (1565). The experiment in a line: Antitumor activity against L-1210 leukemia cell line in BDF1 mice after injecting 0.25 mg/kg intraperitoneal dose. In short, it runs like this: (§1)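 Female BDF1 mice, five per dose group, inoculated ip with 10^5 viable L-1210 ascites cells. Dosing started the same day: ip, daily, five times a week for 4 weeks or until death. Vehicle was aqueous solution, or propylene glycol suspension if insoluble. Efficacy is expressed as T/C, the ratio of mean survival time of treated to untreated control mice. Survivors at 4 weeks counted as long-term.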

Assay [2] has as its system L1210 (1565). The experiment in a line: Antitumor activity against L-1210 leukemia cell line in BDF1 mice after injecting 2 mg/kg intraperitoneal dose. Put shortly:
as §1

The subject of assay [3] is L1210 (1565). Nature of the assay: Antitumor activity against L-1210 leukemia cell line in BDF1 mice after injecting 0.125 mg/kg intraperitoneal dose. Put shortly:
as §1

The subject of assay [4] is L1210 (1565). Nature of the assay: Antitumor activity against L-1210 leukemia cell line in BDF1 mice after injecting 0.05 mg/kg intraperitoneal dose. In short, it runs like this: as §1
The subject of assay [5] is L1210 (1565). The experiment in a line: Antitumor activity against L-1210 leukemia cell line in BDF1 mice after injecting 1 mg/kg intraperitoneal dose. Put shortly:
as §1

Assay [6] deals with L1210 (1565). The experiment in a line: Antitumor activity against L-1210 leukemia cell line in BDF1 mice after injecting 16 mg/kg intraperitoneal dose. In short, it runs like this: as §1
Assay [7] deals with L1210 (1565). Nature of the assay: Antitumor activity against L-1210 leukemia cell line in BDF1 mice after injecting 4 mg/kg intraperitoneal dose. In short, it runs like this:
as §1

The test system of assay [8] is L1210 (1565). The experiment in a line: Antitumor activity against L-1210 leukemia cell line in BDF1 mice after injecting 0.5 mg/kg intraperitoneal dose. In short, it runs like this: as §1

`C[C@@H]1OC(O[C@H]2C[C@](O)([C@@H](C)OC(=O)Nc3ccccc3)Cc3c(O)c4c(c(O)c32)C(=O)c2ccccc2C4=O)C[C@H](N)[C@@H]1O.Cl` (some centres undefined) had a T/C with L1210 (1565) [1] of 420%.
With `C[C@H]1C[C@H](N)C[C@H](O[C@H]2C[C@](O)(COC(=O)Nc3ccccc3)Cc3c(O)c4c(c(O)c32)C(=O)c2ccccc2C4=O)O1.Cl`, the T/C in the assay with L1210 (1565) [2] was 500%.
Consider `C[C@@H]1OC(O[C@H]2C[C@](O)([C@H](C)OC(=O)Nc3ccccc3)Cc3c(O)c4c(c(O)c32)C(=O)c2ccccc2C4=O)C[C@H](N)[C@H]1O.Cl` (some centres undefined), for which the T/C with L1210 (1565) [3] was determined as 400%.
Take `CC(=O)[C@]1(O)Cc2c(O)c3c(c(O)c2[C@@H](O[C@H]2C[C@@H](N)[C@H](O)[C@H](C)O2)C1)C(=O)c1ccccc1C3=O.Cl`: the T/C in the assay on L1210 (1565) [4] was found to be 230%.
Turning to `CC1OC(O[C@H]2C[C@](O)([C@@H](C)OC(=O)Nc3ccccc3)Cc3c(O)c4c(c(O)c32)C(=O)c2ccccc2C4=O)CC(N)C1O.Cl` (some centres undefined), in the assay with L1210 (1565) [5], the T/C is 280%.
Regarding `CC1OC(O[C@H]2C[C@](O)(COC(=O)Nc3ccccc3)Cc3c(O)c4c(c(O)c32)C(=O)c2ccccc2C4=O)CC(N)C1OCc1ccccc1.Cl` (some centres undefined), the T/C in the assay on L1210 (1565) [6] came out at 470%.
For the molecule `CC1OC(O[C@H]2C[C@](O)(COC(=O)Nc3ccc([N+](=O)[O-])cc3)Cc3c(O)c4c(c(O)c32)C(=O)c2ccccc2C4=O)CC(N)C1O.Cl` (some centres undefined), the T/C in the assay on L1210 (1565) [7] is given as 210%.
Consider `COc1ccc(NC(=O)OC[C@]2(O)Cc3c(O)c4c(c(O)c3[C@@H](OC3CC(N)C(O)C(C)O3)C2)C(=O)c2ccccc2C4=O)cc1.Cl` (some centres undefined), for which the T/C in the assay on L1210 (1565) [2] turned out to be 230%.
For `CNC(=O)OC[C@]1(O)Cc2c(O)c3c(c(O)c2[C@@H](OC2CC(N)C(O)C(C)O2)C1)C(=O)c1ccccc1C3=O.Cl` (some centres undefined), the T/C with L1210 (1565) [7] was 280%.
Turning to `CC1OC(O[C@H]2C[C@](O)(COC(=O)Nc3ccc(Cl)cc3)Cc3c(O)c4c(c(O)c32)C(=O)c2ccccc2C4=O)CC(N)C1O.Cl` (some centres undefined), the T/C with L1210 (1565) [2] turned out to be 370%.
Turning to `C[C@@H]1O[C@@H](O[C@H]2C[C@](O)(COC(=O)Nc3ccccc3)Cc3c(O)c4c(c(O)c32)C(=O)c2ccccc2C4=O)C[C@@H](N)[C@@H]1O.Cl` (stereo in doubt; 8a), the T/C with L1210 (1565) [2] (2 mg/kg) was 380%.
Same read-out and setting: as for `CO[C@H]1[C@H](N)C[C@H](O[C@H]2C[C@](O)(COC(=O)Nc3ccccc3)Cc3c(O)c4c(c(O)c32)C(=O)c2ccccc2C4=O)O[C@H]1C.Cl` (stereo in doubt; 19), the figure is 230%.
As for `COc1cccc2c1C(=O)c1c(O)c3c(c(O)c1C2=O)C[C@@](O)(C(C)=O)C[C@@H]3O[C@H]1C[C@H](N)[C@H](O)[C@H](C)O1.Cl` [DAUNORUBICIN HYDROCHLORIDE], the T/C with L1210 (1565) [8] worked out at 290%.
On to `COc1cccc2c1C(=O)c1c(O)c3c(c(O)c1C2=O)C[C@@](O)(C(=O)CO)C[C@@H]3O[C@H]1C[C@H](N)[C@H](O)[C@H](C)O1.Cl` [DOXORUBICIN HYDROCHLORIDE], for which, in the assay with L1210 (1565) [2], the T/C was 330%.
